Reference: ChEMBL document CHEMBL1134812, “Benzamide bioisosteres incorporating dihydroheteroazole substructures: EPC synthesis and SAR leading to a selective dopamine D4 receptor partial agonist (FAUC 179)” (Bioorg Med Chem Lett, 2001)

Target: not listed separately
Assay: In vitro for its ability to displace [3H]- ketanserin from 5-hydroxytryptamine 2 receptor in porcine brain homogenate
Assay type: tissue-based
Settings: not given
Method in brief: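 5-HT2 binding was measured in porcine brain homogenates by displacement of [3H]ketanserine. Ki values were determined.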
For `c1ccc(C2=NC[C@H](CN3CCN(c4ccccc4)CC3)N2)cc1` (stereo in doubt; 4e), the Ki was 870 nM.

Target: T1, D(2) dopamine receptor (Homo sapiens, UniProt P14416)
T1 sequence (P14416 whole entry): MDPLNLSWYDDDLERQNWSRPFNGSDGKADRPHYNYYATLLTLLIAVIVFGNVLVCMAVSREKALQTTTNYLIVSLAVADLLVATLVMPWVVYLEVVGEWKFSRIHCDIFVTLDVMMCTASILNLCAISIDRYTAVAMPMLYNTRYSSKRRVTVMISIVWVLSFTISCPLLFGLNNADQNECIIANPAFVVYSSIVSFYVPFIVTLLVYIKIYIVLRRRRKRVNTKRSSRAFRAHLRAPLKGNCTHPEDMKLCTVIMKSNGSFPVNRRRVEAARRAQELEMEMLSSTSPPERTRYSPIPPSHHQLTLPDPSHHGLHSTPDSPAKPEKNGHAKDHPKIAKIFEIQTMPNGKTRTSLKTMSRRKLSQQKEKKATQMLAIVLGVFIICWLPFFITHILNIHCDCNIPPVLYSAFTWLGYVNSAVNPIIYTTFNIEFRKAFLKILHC
Assay: In vitro for its ability to displace [3H]- spiperone from cloned human dopamine D2 short receptor expressed in CHO cells
Assay type: cell-based
Settings: not given
Method in brief: (§1)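 [3H]Spiperone displacement from cloned human dopamine receptors stably expressed in CHO cells: D2long, D2short, D3 and D4.4 (the D4 line used the D4.4 variant). Ki values were determined.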
Molecule `COc1ccc(Br)cc1C1=N[C@@H](CN2CCN(c3ccccc3)CC2)CO1` (stereo in doubt) has a Ki of 110 nM. `COc1ccc(Br)cc1C1=N[C@@H](CN2CCN(c3ccccc3)CC2)[C@@H](C)O1` (stereo in doubt) showed a Ki of 18000 nM. `c1ccc(C2=NC[C@H](CN3CCN(c4ccccc4)CC3)N2)cc1` (stereo in doubt) gave a Ki of 10000 nM. For `c1ccc(C2=N[C@@H](CN3CCN(c4ccccc4)CC3)CS2)cc1` (stereo in doubt), the Ki was 720 nM. Work on `C[C@@H]1OC(c2ccccc2)=N[C@H]1CN1CCN(c2ccccc2)CC1` (stereo in doubt) yielded a Ki of 320 nM. With `c1ccc(C2=N[C@@H](CN3CCN(c4ccccc4)CC3)CO2)cc1` (stereo in doubt) the Ki was 330 nM. For `c1ccc(C2=N[C@@H](CN3CCN(c4ccccc4)CC3)CO2)cc1` (stereo in doubt; 4a), the Ki was 1100 nM. For `C[C@@H]1OC(c2ccccc2)=N[C@H]1CN1CCN(c2ccccc2)CC1` (stereo in doubt; 4b), the Ki was 1900 nM. Work on `COc1ccc(Br)cc1C1=N[C@@H](CN2CCN(c3ccccc3)CC2)CO1` (stereo in doubt; 4c) yielded a Ki of 900 nM. `COc1ccc(Br)cc1C1=N[C@@H](CN2CCN(c3ccccc3)CC2)[C@@H](C)O1` (stereo in doubt; 4d) gave a Ki of 2400 nM. Molecule `c1ccc(C2=NC[C@H](CN3CCN(c4ccccc4)CC3)N2)cc1` (stereo in doubt; 4e) has a Ki of 11000 nM. Work on `c1ccc(C2=N[C@@H](CN3CCN(c4ccccc4)CC3)CS2)cc1` (stereo in doubt; 4f) yielded a Ki of 1100 nM.

Target: T1, D(2) dopamine receptor
Assay: In vitro for its ability to displace [3H]- spiperone from cloned human dopamine D2 long receptor expressed in CHO cells
Assay type: cell-based
Settings: not given
Method in brief: as §1
Molecule `COc1ccc(Br)cc1C1=N[C@@H](CN2CCN(c3ccccc3)CC2)CO1` (stereo in doubt) has a Ki of 400 nM. Molecule `COc1ccc(Br)cc1C1=N[C@@H](CN2CCN(c3ccccc3)CC2)[C@@H](C)O1` (stereo in doubt) has a Ki of 21000 nM. Molecule `c1ccc(C2=NC[C@H](CN3CCN(c4ccccc4)CC3)N2)cc1` (stereo in doubt) has a Ki of 14000 nM. `c1ccc(C2=N[C@@H](CN3CCN(c4ccccc4)CC3)CS2)cc1` (stereo in doubt) showed a Ki of 1100 nM. Work on `C[C@@H]1OC(c2ccccc2)=N[C@H]1CN1CCN(c2ccccc2)CC1` (stereo in doubt) yielded a Ki of 820 nM. `c1ccc(C2=N[C@@H](CN3CCN(c4ccccc4)CC3)CO2)cc1` (stereo in doubt) gave a Ki of 690 nM. In the case of `c1ccc(C2=N[C@@H](CN3CCN(c4ccccc4)CC3)CO2)cc1` (stereo in doubt; 4a), the Ki is reported as 1700 nM. For `C[C@@H]1OC(c2ccccc2)=N[C@H]1CN1CCN(c2ccccc2)CC1` (stereo in doubt; 4b), the Ki was 3200 nM. For `COc1ccc(Br)cc1C1=N[C@@H](CN2CCN(c3ccccc3)CC2)CO1` (stereo in doubt; 4c), the Ki was 2200 nM. In the case of `COc1ccc(Br)cc1C1=N[C@@H](CN2CCN(c3ccccc3)CC2)[C@@H](C)O1` (stereo in doubt; 4d), the Ki is reported as 3700 nM. Work on `c1ccc(C2=N[C@@H](CN3CCN(c4ccccc4)CC3)CS2)cc1` (stereo in doubt; 4f) yielded a Ki of 1500 nM.

Target: D(1A) dopamine receptor (Bos taurus, UniProt Q95136)
Sequence (Q95136 whole entry): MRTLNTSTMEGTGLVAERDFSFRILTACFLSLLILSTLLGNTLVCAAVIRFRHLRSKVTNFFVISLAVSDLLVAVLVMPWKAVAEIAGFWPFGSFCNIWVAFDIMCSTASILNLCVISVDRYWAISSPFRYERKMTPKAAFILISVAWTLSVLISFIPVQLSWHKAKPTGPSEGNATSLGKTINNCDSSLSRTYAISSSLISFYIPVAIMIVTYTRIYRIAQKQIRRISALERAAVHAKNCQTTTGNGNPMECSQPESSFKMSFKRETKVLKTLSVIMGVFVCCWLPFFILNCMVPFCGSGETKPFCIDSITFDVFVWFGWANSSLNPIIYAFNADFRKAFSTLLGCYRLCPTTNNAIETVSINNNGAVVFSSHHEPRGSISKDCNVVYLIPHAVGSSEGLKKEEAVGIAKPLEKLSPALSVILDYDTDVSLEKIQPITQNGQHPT
Assay: In vitro for its ability to displace [3H]- SCH 23390 from Dopamine receptor D1 in bovine striatal membrane […]
Assay type: cell-based, Striatum
Settings: not given
Method in brief: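 D1 affinity was measured with bovine striatal membrane preparations and the D1-selective antagonist [3H]SCH 23390 as radioligand. Ki values were determined.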
`COc1ccc(Br)cc1C1=N[C@@H](CN2CCN(c3ccccc3)CC2)CO1` (stereo in doubt) showed a Ki of 2000 nM. Work on `COc1ccc(Br)cc1C1=N[C@@H](CN2CCN(c3ccccc3)CC2)[C@@H](C)O1` (stereo in doubt) yielded a Ki of 480 nM. `c1ccc(C2=N[C@@H](CN3CCN(c4ccccc4)CC3)CS2)cc1` (stereo in doubt) gave a Ki of 4500 nM. `C[C@@H]1OC(c2ccccc2)=N[C@H]1CN1CCN(c2ccccc2)CC1` (stereo in doubt) showed a Ki of 2000 nM. Work on `c1ccc(C2=N[C@@H](CN3CCN(c4ccccc4)CC3)CO2)cc1` (stereo in doubt) yielded a Ki of 4000 nM. `c1ccc(C2=N[C@@H](CN3CCN(c4ccccc4)CC3)CO2)cc1` (stereo in doubt; 4a) showed a Ki of 9700 nM. Molecule `C[C@@H]1OC(c2ccccc2)=N[C@H]1CN1CCN(c2ccccc2)CC1` (stereo in doubt; 4b) has a Ki of 20000 nM. With `COc1ccc(Br)cc1C1=N[C@@H](CN2CCN(c3ccccc3)CC2)CO1` (stereo in doubt; 4c) the Ki was 9000 nM. In the case of `COc1ccc(Br)cc1C1=N[C@@H](CN2CCN(c3ccccc3)CC2)[C@@H](C)O1` (stereo in doubt; 4d), the Ki is reported as 3500 nM. In the case of `c1ccc(C2=NC[C@H](CN3CCN(c4ccccc4)CC3)N2)cc1` (stereo in doubt; 4e), the Ki is reported as 12000 nM. `c1ccc(C2=N[C@@H](CN3CCN(c4ccccc4)CC3)CS2)cc1` (stereo in doubt; 4f) showed a Ki of 16000 nM.

Target: T1, D(2) dopamine receptor
Assay: In vitro for its ability to displace [3H]- spiperone from cloned human Dopamine receptor D2L expressed in CHO cells
Assay type: cell-based
Settings: not given
Method in brief: as §1
For `c1ccc(C2=NC[C@H](CN3CCN(c4ccccc4)CC3)N2)cc1` (stereo in doubt; 4e), the Ki was 10000 nM.

Target: T2, D(4) dopamine receptor (Homo sapiens, UniProt P21917)
T2 sequence (P21917 whole entry): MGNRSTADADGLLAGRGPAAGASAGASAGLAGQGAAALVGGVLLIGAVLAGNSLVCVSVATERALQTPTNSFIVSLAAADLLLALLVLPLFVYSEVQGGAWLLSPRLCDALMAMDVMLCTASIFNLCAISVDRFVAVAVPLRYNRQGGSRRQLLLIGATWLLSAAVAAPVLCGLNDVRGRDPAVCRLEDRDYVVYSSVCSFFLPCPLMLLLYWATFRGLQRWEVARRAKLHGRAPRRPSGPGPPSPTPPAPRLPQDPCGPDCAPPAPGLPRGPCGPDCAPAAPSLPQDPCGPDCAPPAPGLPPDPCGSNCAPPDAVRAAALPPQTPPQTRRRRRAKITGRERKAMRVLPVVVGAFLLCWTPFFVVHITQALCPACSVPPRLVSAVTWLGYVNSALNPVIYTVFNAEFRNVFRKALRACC
Assay: In vitro for its ability to displace [3H]- spiperone from cloned human Dopamine receptor D4 expressed in CHO cells
Assay type: cell-based
Settings: not given
Method in brief: as §1
`COc1ccc(Br)cc1C1=N[C@@H](CN2CCN(c3ccccc3)CC2)CO1` (stereo in doubt) showed a Ki of 390 nM. `COc1ccc(Br)cc1C1=N[C@@H](CN2CCN(c3ccccc3)CC2)[C@@H](C)O1` (stereo in doubt) gave a Ki of 3300 nM. Work on `c1ccc(C2=N[C@@H](CN3CCN(c4ccccc4)CC3)CS2)cc1` (stereo in doubt) yielded a Ki of 1200 nM. In the case of `C[C@@H]1OC(c2ccccc2)=N[C@H]1CN1CCN(c2ccccc2)CC1` (stereo in doubt), the Ki is reported as 440 nM. Work on `c1ccc(C2=N[C@@H](CN3CCN(c4ccccc4)CC3)CO2)cc1` (stereo in doubt) yielded a Ki of 410 nM. In the case of `c1ccc(C2=N[C@@H](CN3CCN(c4ccccc4)CC3)CO2)cc1` (stereo in doubt; 4a), the Ki is reported as 340 nM. With `C[C@@H]1OC(c2ccccc2)=N[C@H]1CN1CCN(c2ccccc2)CC1` (stereo in doubt; 4b) the Ki was 700 nM. Molecule `COc1ccc(Br)cc1C1=N[C@@H](CN2CCN(c3ccccc3)CC2)CO1` (stereo in doubt; 4c) has a Ki of 1600 nM. Work on `COc1ccc(Br)cc1C1=N[C@@H](CN2CCN(c3ccccc3)CC2)[C@@H](C)O1` (stereo in doubt; 4d) yielded a Ki of 290 nM. Work on `c1ccc(C2=N[C@@H](CN3CCN(c4ccccc4)CC3)CS2)cc1` (stereo in doubt; 4f) yielded a Ki of 1800 nM.

Target: D(3) dopamine receptor (Homo sapiens, UniProt P35462)
Sequence (P35462 whole entry): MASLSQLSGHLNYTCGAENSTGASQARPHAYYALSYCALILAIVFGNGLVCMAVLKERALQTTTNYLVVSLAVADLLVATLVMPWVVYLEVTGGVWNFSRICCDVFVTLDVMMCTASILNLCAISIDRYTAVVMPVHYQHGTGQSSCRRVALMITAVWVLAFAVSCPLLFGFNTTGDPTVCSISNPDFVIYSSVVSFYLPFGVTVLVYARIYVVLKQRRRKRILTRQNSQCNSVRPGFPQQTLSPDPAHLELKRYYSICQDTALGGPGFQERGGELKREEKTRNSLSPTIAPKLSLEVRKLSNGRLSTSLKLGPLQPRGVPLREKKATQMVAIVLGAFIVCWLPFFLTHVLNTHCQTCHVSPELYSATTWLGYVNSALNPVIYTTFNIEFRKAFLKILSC
Assay: Displacement of [3H]spiperone from human Dopamine receptor D3 expressed in CHO cells
Assay type: cell-based
Settings: not given
Method in brief: as §1
`COc1ccc(Br)cc1C1=N[C@@H](CN2CCN(c3ccccc3)CC2)CO1` (stereo in doubt) gave a Ki of 1000 nM. With `COc1ccc(Br)cc1C1=N[C@@H](CN2CCN(c3ccccc3)CC2)[C@@H](C)O1` (stereo in doubt) the Ki was 10000 nM. With `c1ccc(C2=NC[C@H](CN3CCN(c4ccccc4)CC3)N2)cc1` (stereo in doubt) the Ki was 9000 nM. Work on `c1ccc(C2=N[C@@H](CN3CCN(c4ccccc4)CC3)CS2)cc1` (stereo in doubt) yielded a Ki of 1200 nM. Molecule `C[C@@H]1OC(c2ccccc2)=N[C@H]1CN1CCN(c2ccccc2)CC1` (stereo in doubt) has a Ki of 710 nM. For `c1ccc(C2=N[C@@H](CN3CCN(c4ccccc4)CC3)CO2)cc1` (stereo in doubt), the Ki was 690 nM. `c1ccc(C2=N[C@@H](CN3CCN(c4ccccc4)CC3)CO2)cc1` (stereo in doubt; 4a) showed a Ki of 3300 nM. In the case of `C[C@@H]1OC(c2ccccc2)=N[C@H]1CN1CCN(c2ccccc2)CC1` (stereo in doubt; 4b), the Ki is reported as 2700 nM. With `COc1ccc(Br)cc1C1=N[C@@H](CN2CCN(c3ccccc3)CC2)CO1` (stereo in doubt; 4c) the Ki was 5200 nM. `COc1ccc(Br)cc1C1=N[C@@H](CN2CCN(c3ccccc3)CC2)[C@@H](C)O1` (stereo in doubt; 4d) showed a Ki of 2500 nM. `c1ccc(C2=NC[C@H](CN3CCN(c4ccccc4)CC3)N2)cc1` (stereo in doubt; 4e) showed a Ki of 7100 nM.

Same assay, conditions: cho
Molecule `c1ccc(C2=N[C@@H](CN3CCN(c4ccccc4)CC3)CS2)cc1` (stereo in doubt; 4f) has a Ki of 1200 nM.
